Experimental data of several laboratories.
Protocols differ between the studies behind these lines.
Target: Fibroblast growth factor receptor 2 (FGFR2, Homo sapiens, UniProt P21802)

| SMILES | effect on | technique | tested at | remaining binding |
| --- | --- | --- | --- | --- |
| C[C@@H]1CN(c2ccc3ncc(-c4ccc5[nH]nc(C6CC6)c5c4)n3n2)C[C@H](C)O1 | binding | competition with immobilised ligand | 50 nM | 100% |
| COc1cnc(Nc2cccc(S(N)(=O)=O)c2)nc1N1CCN(c2ccccc2)CC1 | binding | competition with immobilised ligand | 1 µM | 90% |
| CCOCCn1cc(C(=O)Nc2ccc(-n3nc(-c4cccnc4)cc3C(F)(F)F)cn2)ccc1=O | cell-free assay | competition with immobilised ligand | 1 µM | 49% |
| C=CC(=O)N1CCC(C(=O)NCC(=O)N2CCN(c3nc(-c4cnc(N)nc4C(F)F)nc(N4CCOCC4)n3)CC2)CC1 | binding | competition with immobilised ligand | 1 µM | 89% |
| F[C@@H]1CCN(c2nccc(-c3cnn4ncccc34)n2)C1 | binding |  | 1 µM | 100% |
| Cc1c(C(=O)O)cc(-c2ccc(C3CCNCC3)cc2)c2ccc(-c3ccc(C(F)(F)F)cc3)cc12 | cell-free assay | competition with immobilised ligand | 1 µM | 100% |
| O=C(c1ccc(Nc2ncc(Cl)c(-c3cc4ccccc4s3)n2)cc1)N1CCC(N2CCCC2)CC1 | binding | competition with immobilised ligand | 1 µM | 33% |
| c1cncc(-c2cccc(Nc3nccc(NC4CCCCC4)n3)c2)c1 | binding | competition with immobilised ligand | 10 µM | 22% |
| O=C(O)c1cc(-c2ccc(C3CCNCC3)cc2)c2ccc(-c3ccc(C(F)(F)F)cc3)cc2c1 | cell-free assay | competition with immobilised ligand | 1 µM | 100% |
| Nc1ncc2c(n1)-c1c([nH]c3ccc(C#CC4CC4)cc13)CCCC2 | binding | competition with immobilised ligand | 1 µM | 99% |
| O=C(NCCCN1CCOCC1)c1ccc(Nc2nccc(-c3cc4ccccc4s3)n2)cc1 | binding | competition with immobilised ligand | 1 µM | 84% |
| N[C@@H]1CCN(c2nccc(-c3cnn4ncccc34)n2)C1 | binding |  | 1 µM | 99% |
| CN1CCN(c2cnc3c(C4CCN(C(=O)c5ccc(OC(F)(F)F)cc5N)CC4)ncnc3c2)CC1 | cell-free assay | competition with immobilised ligand | 1 µM | 100% |
| CN(C)c1ncc(F)c(-c2cnn3ncccc23)n1 | binding |  | 1 µM | 100% |
| Cc1cc(C)c(-n2ccn3nc(-c4cccnc4)cc23)cc1NC(=O)c1cc(C#N)cc(S(F)(F)(F)(F)F)c1 | cell-free assay | competition with immobilised ligand | 0.1 µM | 84.3% |
| COc1cnc(Nc2cccc(S(N)(=O)=O)c2)nc1N1CCN(c2ccccc2)C(=O)C1 | binding | competition with immobilised ligand | 1 µM | 90% |
| C[C@H]1CCN(c2nccc(-c3cnn4ncccc34)n2)C1 | binding |  | 1 µM | 100% |
| O=C(NCC1CCOCC1)c1n[nH]cc1NC(=O)c1c(F)cccc1F | binding | competition with immobilised ligand | 1 µM | 100% |
| CCC(=O)N[C@@H]1CC[C@H](C(=O)N(C)c2ccc(-c3nc4ccccc4o3)cc2)C1 | cell-free assay | competition with immobilised ligand | 1 µM | 86% |
| O=C(NCCCN1CCOCC1)c1ccc(Nc2ncc(Cl)c(-c3ccc(Cl)s3)n2)cc1 | binding | competition with immobilised ligand | 1 µM | 29% |
| Cc1cnn2ncc(-c3ccnc(N(C)C)n3)c2c1 | binding |  | 1 µM | 98% |
| Cc1nccc(COC(=O)N2C[C@@H]3[C@@H](CNC(=O)c4ccc5[nH]nnc5c4)[C@@H]3C2)n1 | cell-free assay | competition with immobilised ligand | 1 µM | 78% |
| CN(CCCC(F)(F)F)c1nccc(-c2cnn3ncccc23)n1 | binding |  | 1 µM | 89% |
| Cn1nc(C(=O)NCc2ccc(C(=O)O)cc2)cc1-c1ccc2[nH]ccc2c1 | cell-free assay | competition with immobilised ligand | 0.1 µM | 87% |
| c1cnn2ncc(-c3ccnc(N4CCC45COC5)n3)c2c1 | binding |  | 1 µM | 100% |
| CCN1CCN(Cc2ccc(C(=O)Nc3ccc(C)c(Oc4ccc5c(c4)CC(=O)N5)c3)cc2C(F)(F)F)CC1 | binding | competition with immobilised ligand | 1 µM | 83% |
